Results reported in ChEMBL document CHEMBL5154797 (Eur J Med Chem, 2022).
The source made the active and inactive calls. The rule behind the calls is not given here.

Tests used:
[1] = Cytotoxicity against golden hamster BSR cells assessed as reduction in cell viability incubated for 24 hrs by microplate luminometer method; type: toxicity, cell-based, Mesocricetus auratus; details: for CC50: bsr, 24 h; for CC50 at 24 h: BSR cells
Method in brief: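 BSR cells given serial dilutions from 200 μM, with medium in place of virus. After 24 h at 37 °C, viability was read by luminometer and CC50 calculated.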

[2] = tested on: Lyssavirus rabies; experiment: Antirabies activity against rabies CVS infected in golden hamster BSR cells preincubated for 1 hr followed by mixing of cells measured after 24 hrs by inverted fluorescence microscope analysis; type: functional, organism-based
[3] = Selectivity index, ratio of CC50 for cytotoxicity against golden hamster BSR cells to EC50 for antirabies activity against Rabies virus infected in golden hamster BSR cells; type: toxicity, cell-based; details: read-out: Selectivity Index
[4] = tested on: Huh-7; experiment: Cytotoxicity against human HuH-7 cells assessed as reduction in cell viability incubated for 24 hrs by microplate reader assay; type: functional
[5] = tested on: SARS-CoV-2; experiment: Antiviral activity against S-protein based pseudotyped SARS-CoV-2 infected in Huh7 cells measured after 24 hrs by bright-Glo luciferase assay; type: functional, organism-based; details: Severe acute respiratory syndrome coronavirus 2, Huh-7, 24 h
Method in brief: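 Serial dilutions from 200 μM were held with pseudotyped SARS-CoV-2 (1.3 × 10^4 TCID50) at 37 °C for 1 h, then mixed with Huh7 cells (2000 cells/well) and incubated 24 h. EC50 was calculated from bioluminescence intensity.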

[6] = Selectivity index, ratio of CC50 for cytotoxicity against human Huh7 cells to EC50 for antiviral activity against S-protein based pseudotyped SARS-CoV-2 infected in Huh7 cells; type: functional
[7] = Acute toxicity in Kunming mouse assessed as lethal dose administered orally measured after 7 days; details: in vivo, 800 mg/kg, route po, time 7 day
Method in brief: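 Female Kunming mice (20.0 ± 1.0 g), 6 per group, randomly assigned. Single oral dose of 0, 200, 400, 600 or 800 mg•kg−1, with ddH2O as control. Body weight, behaviour and survival monitored for 7 days.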

[8] = target: Spike glycoprotein (Severe acute respiratory syndrome coronavirus 2, UniProt P0DTC2); experiment: Binding affinity to SARS-CoV-2 spike protein assessed as Kd by SPR analysis
[9] = tested on: Lyssavirus rabies; experiment: Antirabies activity against rabies CVS infected in golden hamster BSR cells assessed as inhibition of viral growth at 25 uM treated 1 hr post infection measured after 23 hrs by measuring luciferase signal; type: functional, organism-based; details: time 24.0 hrs
[10] = Binding affinity to rabies recombinant GST-His-tagged G-glycoprotein protein (20 to 459 AA residues) expressed in Escherichia coli BL21 (DE3) cells assessed as Kd treated for 60 secs followed dissociation time of 120 secs by SPR analysis; set-up: species or system Lyssavirus rabies
Method in brief: (§1)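 Biacore SPR with PBS-P as sample and running buffer. Target protein was amine-coupled to a CM5 chip in sodium acetate pH 4.0. Compound dilution series flowed at 30 μL/min, with 60 s contact and 120 s dissociation. Reference flow cell and blank cycle responses were subtracted.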

[11] = target: Spike glycoprotein (Severe acute respiratory syndrome coronavirus 2) (UniProt P0DTC2); experiment: Binding affinity to SARS-CoV-2 spike protein at 0.16 to 5 uM by SPR analysis; details: dose 0.16-5 µM, DDE = dose-dependent effect; method in brief: as §1

Row | Compound | CC50 [1] [µM] | EC50 [2] [µM] | selectivity ratio [3] | CC50 [4] [µM] | EC50 [5] [µM] | Selectivity Index [6] | CC50 at 24 h [1] [µM] | LD50 at 168 h [7] [mg/kg] | Kd [8] [µM] | Activity [9] | Kd [10] [µM] | Activity [11]
1 | CC(C)/N=c1\cc2n(-c3ccc(Cl)cc3)c3ccccc3nc-2cc1NCc1ccc(Cl)cc1 | 93.1 | 0.76 | 123 | 16.1 | 12.4 | 1.3 |  |  |  |  |  | 
2 | N=c1cc2n(-c3ccc(Cl)cc3)c3ccccc3nc-2cc1Nc1ccc(Cl)cc1 | 35.4 | 20.6 | 1.7 |  |  |  |  |  |  |  |  | 
3 | COc1ccc(Nc2cc3nc4ccccc4n(-c4ccc(Cl)cc4)c-3c/c2=N\C(C)C)cn1 | 35.4 | 2.29 | 15.5 | > 267 | 153 | >1.7 |  |  |  |  |  | 
4 | CCC/N=c1\cc2n(-c3ccc(OC)nc3)c3ccccc3nc-2cc1Nc1ccc(F)cc1 | 107 | 1.4 | 76.4 | < 10 | < 10 |  |  |  |  |  |  | 
5 | COc1ccc(Nc2cc3nc4ccccc4n(-c4ccccc4)c-3c/c2=N\C(C)C)cn1 | 107 | 5.03 | 21.2 | 22.7 | 13.5 | 1.7 |  |  |  |  |  | 
6 | COc1ccc(Nc2cc3nc4ccccc4n(-c4ccc(Cl)cc4)c-3c/c2=N\C(C)C)c(OC)c1 | 120 | 6.86 | 17.6 | 13.5 | < 10 | >1.3 |  |  |  |  |  | 
7 | CC(C)/N=c1\cc2n(-c3ccccc3)c3ccccc3nc-2cc1Nc1ccccc1 |  | 10.7 | 30.1 | 177 | 17.2 | 10.2 | 323 |  |  |  |  | 
8 | CC(C)/N=c1\cc2n(-c3ccc(F)cc3)c3ccccc3nc-2cc1Nc1ccc(Cl)cc1 |  | 4.02 | 55.6 | 17 | 29.6 | 0.6 | 223 |  |  |  |  | 
9 | CC(C)/N=c1\cc2n(-c3ccc(Cl)cc3)c3ccccc3nc-2cc1Nc1ccccc1 | 185 | 8.44 | 21.9 | 154 | 40.9 | 3.8 |  |  |  |  |  | 
10 | COc1ccc(-n2c3c/c(=N\C(C)C)c(Nc4ccc(Cl)cc4)cc-3nc3ccccc32)cn1 | 107 | 5.03 | 21.3 | 51.3 | < 10 | >5.1 |  |  |  |  |  | 
11 | CC(C)/N=c1\cc2n(-c3ccccc3)c3ccccc3nc-2cc1NCc1ccccc1 | 107 | 1.4 | 76.4 | < 10 | < 10 |  |  |  |  |  |  | 
12 | Clc1ccc(Nc2cc3nc4ccccc4n(-c4ccc(Cl)cc4)c-3c/c2=N\C2CC2)cc1 |  | 22.7 | 14.2 | > 267 | 141 | >1.9 |  |  |  |  |  | 
13 | COc1ccc(Nc2cc3nc4ccccc4n(-c4ccc(Cl)cc4)c-3cc2=N)c(OC)c1 |  | 35.4 | 1 | 16.6 | 16.1 | 1 |  |  |  |  |  | 
14 | N=c1cc2n(-c3ccccc3)c3ccccc3nc-2cc1NCc1ccccc1 |  | 35.4 | 1 |  |  |  | 35.4 |  |  |  |  | 
15 | COc1ccc(Nc2cc3nc4ccccc4n(-c4ccc(Cl)cc4)c-3cc2=N)cc1 |  | 106 | 1 | > 267 | 154 | >1.7 |  |  |  |  |  | 
16 | COc1ccc(-n2c3c/c(=N\C4CCC(OC)CC4)c(Nc4ccc(F)cc4)cc-3nc3ccccc32)cn1 (stereo not drawn) | 84.4 | 2.55 | 33.1 | 51.3 | < 10 | >5.1 |  |  |  |  |  | 
17 | COc1ccc(Nc2cc3nc4ccccc4n(-c4ccc(OC)nc4)c-3c/c2=N\C(C)C)cc1 |  | 13.2 | 24.5 | 17.1 | < 10 | >1.7 | 323 |  |  |  |  | 

Row | Compound | CC50 [1] [µM] | EC50 [2] [µM] | selectivity ratio [3] | CC50 [4] [µM] | EC50 [5] [µM] | Selectivity Index [6] | CC50 at 24 h [1] [µM] | LD50 at 168 h [7] [mg/kg] | Kd [8] [µM] | Activity [9] | Kd [10] [µM] | Activity [11]
18 | Fc1ccc(Nc2cc3nc4ccccc4n(-c4ccc(Cl)cc4)c-3c/c2=N\C2CC2)cc1 |  | 6.86 | 47.1 | 16.7 | 13.5 | 1.2 |  |  |  |  |  | 
19 | CCC/N=c1\cc2n(-c3ccccc3)c3ccccc3nc-2cc1Nc1ccccc1 | 14.4 | 0.76 | 19 | 35.6 | < 10 | >3.5 |  |  |  |  |  | 
20 | COc1ccc(-n2c3c/c(=N\C(C)C)c(Nc4cccc(F)c4)cc-3nc3ccccc32)cn1 |  | 1.45 | 223 | 88.9 | 14.6 | 6.1 |  | 800 | 2.52 | Active | 0.73 | Dde
21 | CC(C)/N=c1\cc2n(-c3ccccc3)c3ccccc3nc-2cc1NCc1ccc(F)cc1 | 17.3 | 1.9 | 9.1 | 29.6 | < 10 | >2.9 |  |  |  |  |  | 
22 | CC(C)/N=c1\cc2n(-c3ccc(Cl)cc3)c3ccccc3nc-2cc1Nc1ccc(OC(F)(F)F)cc1 |  | 1.77 | 182 | 38.4 | 9.98 | 3.8 |  |  |  |  |  | 
23 | COc1ccc(Nc2cc3nc4ccccc4n(-c4ccc(Cl)cc4)c-3c/c2=N\C(C)C)cc1 | 130 | 6.86 | 19 | 88.9 | 16.6 | 5.4 |  |  |  |  |  | 
24 | CC(C)/N=c1\cc2n(-c3ccc(Cl)cc3)c3ccccc3nc-2cc1Nc1ccc(Cl)cc1 [CLOFAZIMINE] |  | 2.28 |  | 44.7 | 10 |  | 323 |  |  |  | 0.28 | 
25 | CC(C)/N=c1\cc2n(-c3ccc(F)cc3)c3ccccc3nc-2cc1Nc1ccc(F)cc1 |  | 2.29 | 134 | 267 | 81.1 | 3.3 | 314 |  |  |  |  | 
26 | N=c1cc2n(-c3ccc(Cl)cc3)c3ccccc3nc-2cc1Nc1ccccc1 | 35.4 | 20.6 | 1.7 | < 10 | < 10 |  |  |  |  |  |  | 
27 | CC(C)/N=c1\cc2n(-c3ccccc3)c3ccccc3nc-2cc1Nc1ccc(Cl)cc1 | 42.6 | 1.9 | 22.4 | 16.1 | < 10 | >1.6 |  |  |  |  |  | 
28 | COc1ccc(-n2c3c/c(=N\C4CC4)c(Nc4ccc(F)cc4)cc-3nc3ccccc32)cn1 | 107 | 13.2 | 8.1 | 88.9 | 33.1 | 2.7 |  |  |  |  |  | 
29 | CCC/N=c1\cc2n(-c3ccc(Cl)cc3)c3ccccc3nc-2cc1Nc1ccc(Cl)cc1 |  | 24.9 | 13 | 107 | 39.3 | 2.7 | 323 |  |  |  |  | 
30 | COc1ccc(-n2c3c/c(=N\C(C)C)c(Nc4ccc(F)cc4)cc-3nc3ccccc32)cn1 |  | 1.41 | 229 | 88.9 | < 10 | >8.9 | 323 | 800 |  | Active |  | 
31 | CCC/N=c1\cc2n(-c3ccc(Cl)cc3)c3ccccc3nc-2cc1Nc1ccc(F)cc1 | 54.5 | 1.67 | 32.6 | 14.9 | 10.3 | 1.5 |  |  |  |  |  | 
32 | CC(C)/N=c1\cc2n(-c3ccc(Cl)cc3)c3ccccc3nc-2cc1Nc1ccc(F)cc1 |  | 4.56 | 61.7 | 40.6 | 14.5 | 2.8 | 281 |  |  |  |  | 
33 | COc1ccc(-n2c3c/c(=N\C(C)C)c(Nc4ccccc4)cc-3nc3ccccc32)cn1 |  | 12.3 | 26.3 | < 10 | < 10 |  | 323 |  |  |  |  | 
